Only some compounds are listed: those with a hit (about 1.5% of all), similar ones and a draw of the others.
CXCR6 block = inhibitors of human CXCR6 receptor; O00574; CHO-K1 PathHunter CXCR6 beta-arrestin, luminescence; inhibition, % at 20 µM; AID 602244; hit rate 0.36% among 360,000; in the data active means inhibition above about 34%, passing the limit was not always enough;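 further: antagonist mode with CXCL16 agonist at 10 nM final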
CCR6 antag = antagonists of human CCR6 receptor; P51684; CHO-K1 CCR6 PathHunter beta-arrestin, luminescence, CCL20-stimulated; inhibition, % at 20 µM; hit rate 0.49% among 340,000; AID 493098;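 active means compounds whose inhibition of the agonist-driven luminescence signal at 20 µM reaches about 50%, limit read from the data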;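 further: cells stimulated with CCL20 at 14 nM final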
Target sequence (P51684 whole entry, looked up): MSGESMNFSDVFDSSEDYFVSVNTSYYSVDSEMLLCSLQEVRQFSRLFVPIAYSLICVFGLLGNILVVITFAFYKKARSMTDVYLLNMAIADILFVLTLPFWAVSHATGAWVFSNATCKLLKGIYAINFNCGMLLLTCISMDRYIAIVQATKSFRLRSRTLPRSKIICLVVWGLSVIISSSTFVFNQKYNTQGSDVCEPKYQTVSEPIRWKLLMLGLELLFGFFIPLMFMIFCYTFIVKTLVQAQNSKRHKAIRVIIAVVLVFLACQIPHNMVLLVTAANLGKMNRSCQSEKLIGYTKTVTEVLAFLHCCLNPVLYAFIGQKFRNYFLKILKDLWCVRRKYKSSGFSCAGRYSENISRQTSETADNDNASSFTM
EBI2 antag = blocks human EBI2 receptor beta-arrestin signaling | hit rate 0.81% among 360,000 | inhibition, % at 5 µM | EBI2 beta-arrestin recruitment, luminescence, 7a,25-OHC stimulated | P32249; in the data active means inhibition above about 38%;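 further: enzyme fragment complementation signal reports receptor beta-arrestin coupling in cells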
APJ antag = blocks the human apelin receptor APJ. P35414. CHO-K1 APJ beta-arrestin complementation, luminescence. inhibition, % at 20 µM. hit rate 0.32% among 330,000;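 active means inhibition above about 40% at 20 µM, limit read from the data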;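 further: cells challenged with 10 nM apelin-13 agonist together with compound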
APJ agonist = APJ receptor agonism. AID 2520. P35414. CHO-K1 APJ PathHunter beta-arrestin, luminescence; 0% DMSO wells, 100% apelin. activation, % at 20 µM. hit rate 0.11% among 330,000;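 active means activation more than six SD over the plate average, tested at 20 µM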
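Assay system: CHO-K1 APJ beta-arrestin complementation cell line / Compound: single test compound dose, 20 µM final, 1% DMSO / Times: overnight seeding, 90 min compound at 25 °C, 1 h detection / Technique: beta-gal luminescence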
APJ antag conf = confirmation of human APJ apelin receptor antagonists | hit rate 66% among 950 | APJ beta-arrestin recruitment, luminescence, antagonist mode | inhibition, % at 20 µM | shares compounds with APJ antag | AID 2766; in the data active means inhibition above about 50%
Large screens that a line does not name were inactive (follow-up assays come after a bar, where shown).

COc1ccccc1C(=O)C1CCCN(C(=O)CN2CCCCC2=O)C1 (stereo unspecified)	none
Cc1ccc2cccc(NS(=O)(=O)c3ccccc3)c2n1	APJ antag 63.2 (no result: CXCR6 block, EBI2 antag) | APJ antag conf 57.1
Cc1ccc(Cl)cc1NC(=O)c1cccc(OC(F)F)c1	none
Cc1ccc(-c2csc3nc(C)n(-n4c(C)ccc4C)c(=O)c23)o1	APJ antag 48 | APJ antag conf inactive
O=S(=O)(Nc1cccc2cccnc12)c1ccccc1	CXCR6 block 68.9, CCR6 antag 90.2, EBI2 antag 62.0, APJ antag 88.7 | APJ antag conf 71.6
CN1CCN(C(=O)c2ccc3ccccc3c2)CC1	none
CC(C)c1ccc(NC(=O)CN2C(=O)COc3ccc(S(=O)(=O)N4CCOCC4)cc32)cc1	APJ antag 45 | APJ antag conf inactive
Cc1cccn2c(=O)c(/C=C(\C#N)C(=O)NCc3ccccc3)c(N3CCC(C(N)=O)CC3)nc12	APJ antag 40.7 | APJ antag conf inactive
O=C(NC1CCCC1)C1C(c2ccc(C(F)(F)F)cc2)=Nc2ccccc2N1C(=O)c1ccccc1 (stereo unspecified)	none (no result: CXCR6 block, CCR6 antag, APJ antag, APJ agonist)
Cn1cccc1/C=C(/C#N)C(N)=S	APJ antag 41 | APJ antag conf 58
Cc1ccc(OCC(=O)OCC(=O)c2cccc([N+](=O)[O-])c2)cc1C	CCR6 antag 51.3, APJ antag 56.8 | APJ antag conf 54.9
CC1(c2nnnn2-c2ccc3c(c2)OCCO3)CCC(=O)N1CCOc1ccccc1 (stereo unspecified)	none (no result: CCR6 antag, APJ antag, APJ agonist)
CCN(Cc1ccccc1)c1ccc(N=Nc2nn(C)c(C)c2[N+](=O)[O-])cc1	CXCR6 block 48.8, CCR6 antag 63.7, APJ antag 44.3 | APJ antag conf 112.9
CCC(=O)N1CCN(c2ccccc2NC(=O)COc2ccccc2Cl)CC1	CXCR6 block 43.4, CCR6 antag 51.0, APJ antag 52.1 | APJ antag conf 61.5
CC(C)C(=O)Nc1cccc(C(=O)OCC(=O)c2ccc(Cl)cc2Cl)c1	APJ antag 49 | APJ antag conf 50
O=C(N/N=C/c1cc(Br)cc([N+](=O)[O-])c1O)c1ccc(NC(=O)c2ccc(F)cc2)cc1	CCR6 antag 69, APJ antag 49 | APJ antag conf 86
COc1cc([N+](=O)[O-])cc(/C=N/NC(=O)C(O)(c2ccccc2)c2ccccc2)c1O	APJ antag 47 | APJ antag conf inactive
CCN(CC)S(=O)(=O)c1ccc(S(=O)(=O)N2CCC(N3CCCCC3)CC2)cc1	none
N=C1/C(=C/c2ccc(-c3cccc(C(=O)O)c3)o2)C(=O)N=C2SC=C(c3ccccc3)N12	CCR6 antag 57, APJ antag 40 | APJ antag conf 53
CCOC(=O)C1=C(C)NC(=O)NC1c1c(C)nn(-c2ccccc2)c1Cl (stereo unspecified)	APJ antag 44.4 | APJ antag conf inactive
Cc1c(Cl)cccc1NC(=S)NNc1ncc(C(F)(F)F)cc1Cl	CXCR6 block 53, CCR6 antag 87, APJ antag 72 | APJ antag conf 117
COc1ccc(C(=O)CNc2ccccc2CO)cc1	CCR6 antag 91, APJ antag 40 | APJ antag conf 149
CCN(CC)CCSc1nnc(Nc2ccccc2)n1-c1ccccc1	APJ antag 51 | APJ antag conf inactive
CCOCCOC(=O)C1=C(C)NC2=C(C(=O)CC(c3cccs3)C2)C1c1ccsc1 (stereo unspecified)	APJ antag 45 | APJ antag conf 57
Cc1cccc(NC(=O)CSCC(=O)N(C)Cc2c(F)cccc2Cl)c1	none
COc1ccc(C(=O)COC(=O)c2cccnc2Cl)c(OC)c1	none
Cc1ccc(S(=O)(=O)Nc2cccc3cccnc23)c([N+](=O)[O-])c1	APJ antag 58.4 | APJ antag conf 55.8
CC(=O)Nc1ccc(NC(=O)c2nc(S(=O)(=O)Cc3ccccc3)ncc2Cl)cc1	none
O=C1NCCN1c1ncc([N+](=O)[O-])s1	none
OC1CN=C2CCCc3c2n(c2ccc(Cl)cc32)C1 (stereo unspecified)	CXCR6 block 52, CCR6 antag 68, APJ antag 61 | APJ antag conf 101
CS(=O)(=O)n1c2ccccc2c(=O)n1-c1ccccc1CCl	none (no result: CCR6 antag, APJ antag, APJ agonist)
O=C(/C=C/c1ccccc1)NNC(=O)c1cccc(Cl)c1	none
COc1cccc(OCc2nc3ccccc3c(=O)n2N)c1	APJ antag 43 | APJ antag conf inactive
CN(C)c1ccc(N=Nc2nc3ccccc3n2C)cc1	CXCR6 block 54, CCR6 antag 75, APJ antag 48 | APJ antag conf 108
COc1ccc(S(=O)(=O)N2CCN(C(=O)c3cc4c(s3)CCC4)CC2)cc1	none
COc1cc(/C=C2\SC(c3ccc(C)cc3)=NC2=O)ccc1O	CXCR6 block 57, CCR6 antag 75, APJ antag 58 | APJ antag conf 102
Cc1ccc(C)c2nc3sc(C(=O)N4CCOCC4)c(N)c3cc12	none
Cc1ccc(S(=O)(=O)N/N=C/c2ccc3nccnc3c2)cc1	CCR6 antag 56, APJ antag 58 | APJ antag conf 88
CC(=O)Nc1ccc(Cc2ccc3[nH]c(=O)cc(C)c3c2)cc1	APJ antag 43.8 (no result: CXCR6 block, CCR6 antag, EBI2 antag) | APJ antag conf inactive
COc1ccc(NS(=O)(=O)c2ccc3ccccc3c2)c2ncccc12	APJ antag 66.1 | APJ antag conf 51.9
COc1cc(/C=C/c2sc3ccccc3[n+]2CCCS(=O)(=O)[O-])ccc1O	CXCR6 block 51, CCR6 antag 55, APJ antag 51 | APJ antag conf 100
Cc1ccc(C(=O)COC(=O)CCN2C(=O)C3C4CCC(C4)C3C2=O)cc1[N+](=O)[O-] (stereo unspecified)	APJ antag 50 | APJ antag conf inactive
O=C(Nc1cccc(C(=O)N2CCOCC2)c1)C1CCCC1	none (no result: APJ antag, APJ agonist)
Cc1ccc(NC(=O)c2ccccc2)cc1	none
Cc1cccc2c1NC(=O)C2(c1ccc(O)cc1)c1ccc(O)cc1	none
OCc1ccccc1-c1cnc2sc(NCc3ccc(F)cc3)nn12	none (no result: CCR6 antag, APJ antag, APJ agonist)
CCOc1ccc2nc(COC(=O)c3ccco3)c(C(C)=O)[n+]([O-])c2c1	none
Cc1ccc(CNc2nc(N)c([N+](=O)[O-])c(Nc3cccc(F)c3)n2)cc1	APJ antag 41 | APJ antag conf inactive
CC(C)Nc1ncnc2c1ncn2[C@H]1CN(Cc2cccs2)C[C@@H](CO)O1	none (no result: CCR6 antag, APJ antag, APJ agonist)
COC(=O)C1=C(C)N(CCc2c[nH]c3ccc(OC)cc23)C(=O)C1	none
CCOC(=O)C1CCCN(c2c(NCCN(CC)c3ccccc3)c(=O)c2=O)C1 (stereo unspecified)	APJ antag 40 | APJ antag conf inactive
O=C(Nc1c(C(=O)N2CCOCC2)cnn1-c1ccccc1Cl)c1ccco1	none

Screening data (PubChem)
